Publication PMC10791108 (Journal of Enzyme Inhibition and Medicinal Chemistry, 2024)
Where two headings read alike, the source gives them in different places.

Key:
Topo IIα [1] = target: T1, Topo IIα (Homo sapiens, UniProt P11388); assay: pBR322 DNA relaxation assay; format: biochemical; details: for Inhibition of Topo IIα-mediated pBR322 relaxation: gel
HCT-116 [2] = assay: MTT drug sensitivity assay; format: cell-based; details: Homo sapiens, HCT-116, 72 h, read-out: In vitro growth inhibitory activity (IC50 ± SD) HCT-116
Procedure, shortened: (§1)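 ATCC lines were grown at 37 °C, 5% CO2 with 10% FBS and 2 mM L-glutamine (A549, MCF-7: RPMI-1640; HCT-116, U-2 OS: McCoy's 5A; U-87 MG: MEM; HEK293: DMEM). Test compound 0–50 µM for 72 h, then MTT 0.4 mg/ml in PBS, 3 h, 37 °C. Formazan dissolved in DMSO, absorbance 540 nm. IC50 relative to 1% v/v DMSO-treated cells; three independent runs.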

A549 [3] = assay: MTT drug sensitivity assay; format: cell-based; details: Homo sapiens, A549, 72 h, read-out: In vitro growth inhibitory activity (IC50 ± SD) A549
Procedure, shortened: as §1

[4] = system: all investigated cell lines, including HEK293; assay: MTT drug sensitivity assay, statement over all cell lines; format: cell-based; details: Homo sapiens, HEK293, 72 h, read-out: IC50 for all investigated cell lines
Procedure, shortened: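 Cells were exposed to test compound at 0–50 µM for 72 h. Lines: A549 and MCF-7 (RPMI-1640), HCT-116 and U-2 OS (McCoy's 5A), U-87 MG (MEM), HEK293 (DMEM); all with 10% FBS, 37 °C, 5% CO2. MTT (0.4 mg/ml in PBS) for 3 h at 37 °C; formazan dissolved in DMSO; A540. ETP and m-AMSA as references; independent triplicate.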

human Topo IIβ [5] = target: T2, human Topo IIβ (Homo sapiens, UniProt Q02880); assay: pBR322 DNA relaxation assay; format: biochemical; details: gel
T2 sequence (Q02880 whole entry): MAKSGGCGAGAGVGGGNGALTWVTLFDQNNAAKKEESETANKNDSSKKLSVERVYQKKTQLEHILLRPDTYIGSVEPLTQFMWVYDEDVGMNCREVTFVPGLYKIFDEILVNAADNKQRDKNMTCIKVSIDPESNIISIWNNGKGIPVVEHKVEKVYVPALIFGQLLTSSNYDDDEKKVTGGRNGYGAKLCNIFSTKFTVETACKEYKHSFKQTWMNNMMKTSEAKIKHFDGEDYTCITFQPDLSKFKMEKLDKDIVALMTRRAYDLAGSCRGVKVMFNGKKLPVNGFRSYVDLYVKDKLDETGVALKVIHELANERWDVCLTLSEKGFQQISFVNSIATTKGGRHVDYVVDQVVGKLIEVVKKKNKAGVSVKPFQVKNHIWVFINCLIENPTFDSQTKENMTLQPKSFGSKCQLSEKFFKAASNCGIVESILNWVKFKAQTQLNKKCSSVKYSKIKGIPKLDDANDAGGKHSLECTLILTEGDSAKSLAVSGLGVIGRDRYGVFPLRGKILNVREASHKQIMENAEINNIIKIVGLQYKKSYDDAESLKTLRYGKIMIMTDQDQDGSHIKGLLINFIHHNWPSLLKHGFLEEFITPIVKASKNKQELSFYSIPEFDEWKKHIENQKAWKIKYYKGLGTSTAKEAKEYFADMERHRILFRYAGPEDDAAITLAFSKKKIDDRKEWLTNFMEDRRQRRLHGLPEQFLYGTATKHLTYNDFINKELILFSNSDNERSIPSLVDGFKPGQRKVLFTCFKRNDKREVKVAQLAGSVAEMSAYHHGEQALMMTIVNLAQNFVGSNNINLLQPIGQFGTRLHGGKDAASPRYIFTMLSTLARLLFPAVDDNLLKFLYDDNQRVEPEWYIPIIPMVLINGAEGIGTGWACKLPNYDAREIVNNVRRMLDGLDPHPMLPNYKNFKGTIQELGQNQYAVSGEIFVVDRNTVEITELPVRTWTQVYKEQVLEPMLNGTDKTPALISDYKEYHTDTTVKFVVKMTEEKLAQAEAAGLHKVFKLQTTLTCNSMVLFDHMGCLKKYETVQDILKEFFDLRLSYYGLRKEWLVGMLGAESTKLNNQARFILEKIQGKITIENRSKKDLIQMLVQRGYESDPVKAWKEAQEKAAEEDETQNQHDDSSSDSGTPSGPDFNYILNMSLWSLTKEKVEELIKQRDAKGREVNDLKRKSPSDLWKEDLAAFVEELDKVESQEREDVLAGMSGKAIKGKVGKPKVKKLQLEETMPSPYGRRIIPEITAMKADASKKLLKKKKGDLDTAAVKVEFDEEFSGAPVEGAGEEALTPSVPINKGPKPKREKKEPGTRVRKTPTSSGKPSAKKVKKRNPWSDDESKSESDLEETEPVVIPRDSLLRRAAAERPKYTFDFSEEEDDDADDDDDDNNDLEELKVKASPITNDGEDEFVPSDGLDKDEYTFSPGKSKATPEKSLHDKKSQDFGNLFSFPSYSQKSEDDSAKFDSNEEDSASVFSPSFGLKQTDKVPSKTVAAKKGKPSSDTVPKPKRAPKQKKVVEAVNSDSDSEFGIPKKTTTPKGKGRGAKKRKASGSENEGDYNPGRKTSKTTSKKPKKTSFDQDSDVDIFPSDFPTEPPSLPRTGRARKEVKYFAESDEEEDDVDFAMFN
Procedure, shortened: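 Supercoiled pBR322 (250 ng) with test compound in reaction buffer. Started by adding diluted human Topo IIβ, incubated 30 min at 37 °C, quenched with loading buffer. Topoisomers separated on 1% agarose in 1× TBE (20 V, 18 h) and visualised by ethidium bromide staining. ETP and ICRF-187 were included as references.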

U-87 MG = assay: MTT drug sensitivity assay; format: cell-based; details: Homo sapiens, 72 h, read-out: In vitro growth inhibitory activity (IC50 ± SD) U-87 MG
Procedure, shortened: as §1

A549 [6] = assay: Clonogenic assay; format: cell-based, human; details: 24 h treatment, eight days culture, vs DMSO
Procedure, shortened: (§2)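 A549 or HCT-116 cells were seeded at 400 cells/well and exposed to a range of test compound concentrations for 24 h. After washing, cells were grown for eight days, then fixed in methanol and stained with 0.5% crystal violet. Colonies were counted and viability calculated relative to control. Mean ± SD of three independent experiments.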

HCT-116 [7] = assay: Annexin V-FITC/7-AAD apoptosis assay; format: cell-based, human; details: for Necrosis activation HCT-116: statistically significant, **p < 0.001
Topo IIα [8] = target: T1, Topo IIα; assay: kDNA decatenation assay; format: biochemical; details: gel
Procedure, shortened: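 Commercial kit protocol: 250 ng kDNA with test compound in reaction buffer; started by adding diluted human Topo IIα; 30 min at 37 °C; stopped with loading buffer. Products resolved on 1% agarose in 1xTBE, 20 V for 18 h, EtBr-stained, destained in water, imaged. Catenated versus decatenated kDNA judged by migration.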

human Topo IIβ [9] = target: T2, human Topo IIβ; assay: kDNA decatenation assay; format: biochemical; details: gel
Procedure, shortened: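 Decatenation: 250 ng kDNA was mixed with test compound in reaction buffer. The reaction was started with diluted human Topo IIβ and run for 30 min at 37 °C, then stopped with loading buffer. Products were resolved on a 1% agarose gel in 1× TBE at 20 V for 18 h and stained with ethidium bromide. ETP and ICRF-187 were references.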

A549 [10] = assay: Annexin V-FITC/7-AAD apoptosis assay; format: cell-based, human; details: Annexin V/7-AAD
MCF-7 [11] = assay: MTT drug sensitivity assay; format: cell-based; details: Homo sapiens, MCF7, 72 h, read-out: In vitro growth inhibitory activity (IC50 ± SD) MCF-7
Procedure, shortened: as §1

Topo IIα [12] = target: T1, Topo IIα; assay: DNA cleavage assay; format: biochemical; details: for Stabilisation of Topo IIα/DNA cleavage complex (linear pBR322 plasmid): gel, ETP 100 µM
Procedure, shortened: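 Reaction mix as for the human Topo IIα relaxation assay (plasmid DNA, test compound, reaction buffer), but with fivefold more enzyme. Reaction started by adding human Topo IIα, then 10 min at 37 °C. Products separated by agarose gel electrophoresis in 1× TBE containing EtBr (1 µg/ml), and linear plasmid scored on the gel.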

A549 [13] = assay: Caspase-3/7 activation; format: cell-based, human; details: 24 h, equitoxic concentrations
HEK293 = assay: MTT drug sensitivity assay; format: cell-based; details: Homo sapiens, HEK293, 72 h, read-out: In vitro growth inhibitory activity (IC50 ± SD) HEK293
Procedure, shortened: as §1

U-2 OS = assay: MTT drug sensitivity assay; format: cell-based; details: Homo sapiens, U2OS, 72 h, read-out: In vitro growth inhibitory activity (IC50 ± SD) U-2 OS
Procedure, shortened: as §1

HCT-116 [14] = assay: TUNEL DNA fragmentation analysis; format: cell-based, human; details: 24 and 48 h; more pronounced than on A549
HCT-116 [15] = assay: Clonogenic assay; format: cell-based, human; details: 24 h treatment, eight days culture, vs DMSO
Procedure, shortened: as §2

HCT-116 [16] = assay: Cell cycle analysis; format: cell-based, human; details: equitoxic concentrations, 24 and 48 h
HCT-116 [17] = assay: BrdU incorporation assay; format: cell-based, human; details: equitoxic (IC50) concentration, 24 or 48 h
MCF-7 [18] = assay: Cell cycle analysis; format: cell-based, human; details: 48 h exposure, equitoxic concentration, p < 0.00001
A549 [19] = assay: BrdU incorporation assay; format: cell-based, human; details: equitoxic (IC50) concentration, 24 or 48 h
HCT-116 [20] = details: reference, 50 µM added 15 min before end of incubation
A549 [21] = details: reference, 50 µM added 15 min before end of incubation
MCF-7 [22] = details: read-out: IC50 cytotoxic activity MCF-7; 72 h ref 51; cited from earlier work
A549 [23] = details: read-out: IC50 cytotoxic activity A549; 72 h ref 51; cited from earlier work
[24] = concentration series up to highest concentration tested

T1 sequence (P11388 whole entry): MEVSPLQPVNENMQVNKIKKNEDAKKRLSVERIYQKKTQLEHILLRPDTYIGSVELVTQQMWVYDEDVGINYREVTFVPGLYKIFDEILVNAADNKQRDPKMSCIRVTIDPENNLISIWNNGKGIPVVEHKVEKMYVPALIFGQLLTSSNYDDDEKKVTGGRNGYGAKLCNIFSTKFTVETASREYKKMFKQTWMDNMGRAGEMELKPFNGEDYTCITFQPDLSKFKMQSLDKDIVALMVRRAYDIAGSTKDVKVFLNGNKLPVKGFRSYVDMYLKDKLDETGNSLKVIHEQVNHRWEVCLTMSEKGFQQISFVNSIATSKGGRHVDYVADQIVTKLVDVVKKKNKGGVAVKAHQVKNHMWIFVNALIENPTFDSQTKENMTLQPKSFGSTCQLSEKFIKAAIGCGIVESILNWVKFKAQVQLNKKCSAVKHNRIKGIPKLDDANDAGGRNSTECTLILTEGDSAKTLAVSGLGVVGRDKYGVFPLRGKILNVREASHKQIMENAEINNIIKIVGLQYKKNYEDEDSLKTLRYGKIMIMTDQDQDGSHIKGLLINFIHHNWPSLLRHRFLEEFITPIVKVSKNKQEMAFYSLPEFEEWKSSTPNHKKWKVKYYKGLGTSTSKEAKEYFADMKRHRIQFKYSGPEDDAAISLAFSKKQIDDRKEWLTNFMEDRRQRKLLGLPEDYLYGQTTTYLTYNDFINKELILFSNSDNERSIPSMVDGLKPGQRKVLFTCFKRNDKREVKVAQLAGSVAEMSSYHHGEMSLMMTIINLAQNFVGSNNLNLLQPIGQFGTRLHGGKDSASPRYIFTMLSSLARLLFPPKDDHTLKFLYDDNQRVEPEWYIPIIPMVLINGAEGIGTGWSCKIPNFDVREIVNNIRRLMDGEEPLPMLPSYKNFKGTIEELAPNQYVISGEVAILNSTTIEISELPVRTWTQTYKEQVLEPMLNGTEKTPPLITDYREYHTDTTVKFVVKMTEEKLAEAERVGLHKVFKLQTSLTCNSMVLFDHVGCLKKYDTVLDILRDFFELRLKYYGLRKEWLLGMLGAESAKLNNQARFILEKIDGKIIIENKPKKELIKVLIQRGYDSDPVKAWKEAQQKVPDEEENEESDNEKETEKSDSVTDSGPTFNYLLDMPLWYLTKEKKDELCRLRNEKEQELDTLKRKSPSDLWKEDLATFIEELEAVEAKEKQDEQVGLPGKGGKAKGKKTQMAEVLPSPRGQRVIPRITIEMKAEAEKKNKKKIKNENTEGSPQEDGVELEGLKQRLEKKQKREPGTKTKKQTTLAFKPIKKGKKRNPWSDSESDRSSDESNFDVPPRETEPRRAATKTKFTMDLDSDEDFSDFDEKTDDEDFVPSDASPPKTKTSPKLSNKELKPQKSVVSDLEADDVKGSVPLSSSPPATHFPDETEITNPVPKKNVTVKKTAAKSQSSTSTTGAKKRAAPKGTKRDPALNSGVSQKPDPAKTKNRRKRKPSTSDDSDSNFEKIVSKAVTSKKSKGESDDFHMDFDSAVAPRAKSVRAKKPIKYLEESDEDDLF

Row | Structure (SMILES) | IC50 (HCT-116 [2]) [µM] | IC50 (A549 [3]) [µM] | IC50 (U-87 MG) [µM] | Colony-forming ability A549 (A549 [6]) | IC50 (MCF-7 [11]) [µM] | Stabilisation of Topo IIα/DNA cleavage complex (linear pBR322 plasmid) (Topo IIα [12]) | Caspase-3/7 activation, increase compared to control A549 (A549 [13]) [fold] | IC50 (HEK293) [µM] | IC50 (U-2 OS) [µM] | also measured
1 | c1coc(-c2ccc3c(c2)[nH]c2cc(-c4ccco4)ccc23)c1 [Compound 27a, 2,7-Di(2-furyl)-9H-carbazole] | 0.22 ± 0.04 | 0.26 ± 0.12 | 0.45 ± 0.15 | reduced the colony number | 0.79 ± 0.21 | do not stabilise the covalent cleavage complex | 3.4 | 0.19 ± 0.07 | 0.37 ± 0.05 | Inhibition of Topo IIα-mediated pBR322 relaxation (Topo IIα [1]; highest tested concentrations): moderately affected; IC50 [4]: < 1 µM; Inhibition of Topo IIβ-mediated pBR322 relaxation (human Topo IIβ [5]; highest tested concentrations): moderately affected; Increase in fraction of apoptotic cells compared to control HCT-116 (HCT-116 [7]; Annexin V/7-AAD): eightfold increase; Necrosis activation HCT-116 (HCT-116 [7]): slightly activated necrosis; Inhibition of Topo IIα-mediated kDNA decatenation (Topo IIα [8]; [24]): either completely inhibited decatenation only at the highest concentration tested, or partially inhibited the decatenation of higher-order catenates; Inhibition of Topo IIβ-mediated kDNA decatenation (human Topo IIβ [9]; 100 µM): completely inhibited decatenation; Increase in fraction of apoptotic cells compared to control A549 (A549 [10]): eightfold increase; TUNEL-positive cells HCT-116 (HCT-116 [14]): most massive effect; Colony-forming ability HCT-116 (HCT-116 [15]): reduced the colony number
2 | c1coc(-c2ccc3[nH]c4ccc(-c5ccco5)cc4c3c2)c1 [Compound 36a, 3,6-Di(2-furyl)-9H-carbazole] | 0.48 ± 0.06 | 0.93 ± 0.15 | 2.19 ± 0.3 | reduced the colony number | 1.39 ± 0.29 | do not stabilise the covalent cleavage complex | 5.7 | 1.65 ± 0.13 | 0.99 ± 0.18 | Isoform selectivity of relaxation inhibition (Topo IIα vs Topo IIβ) (Topo IIα [1]; from relaxation gels with both isoforms): selectively inhibits the relaxation activity of Topo IIα; Inhibition of Topo IIα-mediated pBR322 relaxation (Topo IIα [1]; 20–100 µM): fully inhibited DNA relaxation; Inhibition of Topo IIβ-mediated pBR322 relaxation (human Topo IIβ [5]; 20–100 µM): did not impact Topo IIβ activity; Inhibition of Topo IIα-mediated kDNA decatenation (Topo IIα [8]; 4–100 µM): effective and concentration-dependent inhibition; Inhibition of Topo IIβ-mediated kDNA decatenation (human Topo IIβ [9]; highest concentration tested): partially inhibiting decatenation only at the highest concentration tested; Effect on ETP-induced DNA cleavage (linear plasmid) (Topo IIα [12]; co-treatment with ETP, Topo IIα): reduced the level of linear plasmid; Cell cycle effect HCT-116 (G0/G1 phase) (HCT-116 [16]): time-dependent increase in the number of cells in the G0/G1 phase; Colony-forming ability HCT-116 (HCT-116 [15]): reduced the colony number
3 | c1csc(-c2ccc3[nH]c4ccc(-c5cccs5)cc4c3c2)c1 [Compound 36b, 3,6-Di(2-thienyl)-9H-carbazole] | 0.27 ± 0.11 | 0.6 ± 0.1 | 1.4 ± 0.24 | lower inhibitory activity | 0.83 ± 0.21 | do not stabilise the covalent cleavage complex | 2.5 | 0.32 ± 0.11 | 0.71 ± 0.06 | Inhibition of Topo IIα-mediated pBR322 relaxation (Topo IIα [1]; highest tested concentrations): moderately affected; Decrease in BrdU-positive cells HCT-116 (HCT-116 [17]): ~3.5 fold; Cells in G0/G1 phase MCF-7 (MCF-7 [18]): 59.85 ± 2.15%; Inhibition of Topo IIβ-mediated pBR322 relaxation (human Topo IIβ [5]; highest tested concentrations): moderately affected; Necrosis activation HCT-116 (HCT-116 [7]): slightly activated necrosis; Inhibition of Topo IIα-mediated kDNA decatenation (Topo IIα [8]; [24]): either completely inhibited decatenation only at the highest concentration tested, or partially inhibited the decatenation of higher-order catenates; Decrease in BrdU-positive cells A549 (A549 [19]): approximately 4 fold
4 | COc1cc([C@@H]2c3cc4c(cc3[C@@H](O[C@@H]3O[C@@H]5CO[C@@H](C)O[C@H]5[C@H](O)[C@H]3O)[C@H]3COC(=O)[C@H]23)OCO4)cc(OC)c1O [Etoposide, etoposide, reference compound] | 0.39 ± 0.01 | 0.54 ± 0.21 | 11.9 ± 1.31 | – | 0.83 ± 0.15 | – | – | – | 0.61 ± 0.04 | –
5 | N#CC(C#N)=NNc1ccc(OC(F)(F)F)cc1 [FCCP, carbonyl cyanide 4-(trifluoromethoxy)phenylhydrazone] | – | – | – | – | – | – | – | – | – | Increase in JC-1 monomers vs control HCT-116 (HCT-116 [20]): 6.3 fold; Increase in JC-1 monomers vs control A549 (A549 [21]): 11 fold
6 | C[C@@H](CN1CC(=O)NC(=O)C1)N1CC(=O)NC(=O)C1 [ICRF-187, reference compound] | – | – | – | – | – | – | – | – | – | Inhibition of Topo IIα-mediated pBR322 relaxation (Topo IIα [1]; reference at 100 µM): completely inhibited relaxation activity; Inhibition of Topo IIβ-mediated pBR322 relaxation (human Topo IIβ [5]; reference at 100 µM): relatively lower inhibitory effects; Inhibition of Topo IIβ-mediated kDNA decatenation (human Topo IIβ [9]; 100 µM): more significant effect than ETP
7 | O=C1NC(=S)NC(=O)C1C(=O)Nc1ccccc1 [merbarone] | – | – | – | – | – | – | – | – | – | IC50 (MCF-7 [22]): 83.9 ± 3 µM; IC50 (A549 [23]): 40 ± 2.7 µM
